Test results taken from ChEMBL document CHEMBL1148762, “Lysosome and HER3 (ErbB3) selective anticancer agent kahalalide F: semisynthetic modifications and antifungal lead-exploration studies” (J Med Chem, 2007).
Converted amounts (≈) assume the structure as drawn. The source made the active and inactive calls. The calls are words filed in the database; no cut-off is given here.

Columns and labels:
Aspergillus fumigatus = test: Antimicrobial activity against Aspergillus fumigatus ATCC 90906; type: functional, organism-based
Cryptococcus neoformans = test: Antimicrobial activity against Cryptococcus neoformans ATCC 90113; type: functional, organism-based
Candida albicans = test: Antimicrobial activity against Candida albicans ATCC 90028; type: functional, organism-based
[1] = system: Mycobacterium intracellulare; test: Antimicrobial activity against Mycobacterium intracellular ATCC 23068; type: functional, organism-based
Leishmania donovani = test: Antiparasitic activity against Leishmania donovani; type: functional, organism-based
SK-OV-3 = test: Cytotoxicity against human SK-OV3 cells; type: functional
Summary of the method: (§1)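 NCI Developmental Therapeutics Program cell panel. GI50 is the concentration that reduces growth of treated cells to half that of untreated controls. TGI is the concentration that completely halts growth.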

ACHN = test: Cytotoxicity against human ACHN cells; type: functional; summary of the method: as §1
PC-3 = test: Cytotoxicity against human PC3 cells; type: functional; summary of the method: as §1
DU-145 = test: Cytotoxicity against human DU145 cells; type: functional; summary of the method: as §1
Hs-578T = test: Cytotoxicity against human HS578T cells; type: functional; summary of the method: as §1
A549 = test: Cytotoxicity against human A549 cells; type: functional; summary of the method: as §1
NCI-H322M = test: Cytotoxicity against human NCI-H322M cells; type: functional; summary of the method: as §1
RPMI-8226 = test: Cytotoxicity against human RPMI8226 cells; type: functional; summary of the method: as §1
COLO 205 = test: Cytotoxicity against human COLO205 cells; type: functional; summary of the method: as §1
HCC 2998 = test: Cytotoxicity against human HCC2998 cells; type: functional; summary of the method: as §1
HCT-15 = test: Cytotoxicity against human HCT15 cells; type: functional; summary of the method: as §1
HT-29 = test: Cytotoxicity against human HT29 cells; type: functional; summary of the method: as §1
KM12 = test: Cytotoxicity against human KM12 cells; type: functional; summary of the method: as §1
SNB-75 = test: Cytotoxicity against human SNB75 cells; type: functional; summary of the method: as §1
UACC-257 = test: Cytotoxicity against human UACC257 cells; type: functional; summary of the method: as §1
[2] = system: Mycobacterium tuberculosis; test: Antibacterial activity against Mycobacterium tuberculosis H37Rv at 16 ug/mL by micro plate alamar blue assay; type: functional
Summary of the method: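 M. tuberculosis H37Rv ATCC 27294 grown in BACTEC 12B medium; microplate Alamar blue assay (MABA). Primary screen at a single concentration of 16 µg/mL, read as percent inhibition.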

[3] = system: Mycobacterium tuberculosis; test: Antibacterial activity against Mycobacterium tuberculosis H37Rv by micro plate alamar blue assay; type: functional
Fusarium proliferatum = test: Fungistatic activity against Fusarium proliferatum at 30 uM after 72 hrs by microtiter plate assay; type: functional, organism-based
Summary of the method: (§2)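 Conidia come from 7-day potato dextrose agar cultures, filtered and set photometrically (625 nm) to 3 × 10^5 conidia/mL. They are exposed to compound at 30 µM in 96-well microdilution broth at 24 ± 1 °C under a 12 h photoperiod. After 72 h, 20 µL per well is subcultured on drug-free potato dextrose agar at 28 °C for 3 days. No regrowth is scored fungicidal; regrowth is scored fungistatic.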

Fusarium solani = test: Fungicidal activity against Fusarium solani at 30 uM after 72 hrs by microtiter assay; type: functional, organism-based
Summary of the method: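 After 72 h of microtiter broth exposure at 30 µM, 20 µL from each well was plated onto compound-free potato dextrose agar and incubated 3 days at 28 °C. No regrowth was scored fungicidal; regrowth was scored fungistatic.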

Fusarium oxysporum = test: Fungistatic activity against Fusarium oxysporum at 30 uM after 72 hrs by microtiter plate assay; type: functional, organism-based; summary of the method: as §2

For C/C=C1\NC(=O)[C@H](Cc2ccccc2)NC(=O)[C@@H](C(C)C)NC(=O)[C@@H]([C@@H](C)CC)NC(=O)[C@H](NC(=O)[C@H](NC(=O)[C@H](CCCNCCCCCC)NC(=O)[C@H]2CCCN2C(=O)[C@H](NC(=O)[C@@H](NC(=O)[C@@H](NC(=O)[C@H](NC(=O)CCCC(C)C)C(C)C)[C@@H](C)O)C(C)C)C(C)C)[C@@H](C)CC)[C@@H](C)OC(=O)[C@H](C(C)C)NC1=O, which IC50 (Aspergillus fumigatus) is on record?
Its IC50 is 3120 nM.

What about the IC50 (Cryptococcus neoformans) of the same molecule?
The IC50 was 1930 nM.

What about the IC50 (Candida albicans) of the same molecule?
Its IC50 is 5690 nM.

And the IC50 [1]?
The IC50 was greater than 20000 nM.

And the IC50 (Leishmania donovani)?
The IC50 was 17 µg/mL (≈ 10.9 µM).

For C/C=C1\NC(=O)[C@H](Cc2ccccc2)NC(=O)[C@@H](C(C)C)NC(=O)[C@@H]([C@@H](C)CC)NC(=O)[C@H](NC(=O)[C@H](NC(=O)[C@H](CCCNCc2cccs2)NC(=O)[C@H]2CCCN2C(=O)[C@H](NC(=O)[C@@H](NC(=O)[C@@H](NC(=O)[C@H](NC(=O)CCCC(C)C)C(C)C)[C@@H](C)O)C(C)C)C(C)C)[C@@H](C)CC)[C@@H](C)OC(=O)[C@H](C(C)C)NC1=O, which IC50 (Aspergillus fumigatus) is on record?
The IC50 was 3220 nM.

And the IC50 (Cryptococcus neoformans)?
The IC50 was 1910 nM.

And the IC50 (Candida albicans)?
Its IC50 is 3810 nM.

What about the IC50 [1] of the same molecule?
Its IC50 is 12000 nM.

And the IC50 (Leishmania donovani)?
Its IC50 is 17 µg/mL (≈ 10.8 µM).

How did the GI50 (SK-OV-3) turn out when CC(=O)O[C@H]1C(=O)[C@@]2(C)[C@H]([C@H](OC(=O)c3ccccc3)[C@]3(O)C[C@H](OC(=O)[C@H](O)[C@@H](NC(=O)c4ccccc4)c4ccccc4)C(C)=C1C3(C)C)[C@]1(OC(C)=O)CO[C@@H]1C[C@@H]2O [PACLITAXEL] was run?
The GI50 was 8 nM.

And the TGI (SK-OV-3)?
The TGI was 15800 nM.

And the GI50 (ACHN)?
Its GI50 is 398 nM.

And the TGI (ACHN)?
Its TGI is 12600 nM.

And the GI50 (PC-3)?
Its GI50 is 4 nM.

And the TGI (PC-3)?
Its TGI is 10000 nM.

What about the GI50 (DU-145) of the same molecule?
The GI50 was 5 nM.

And the TGI (DU-145)?
The TGI was 794 nM.

And the GI50 (Hs-578T)?
Its GI50 is 3 nM.

What about the TGI (Hs-578T) of the same molecule?
Its TGI is 100 nM.

What about the GI50 (A549) of the same molecule?
Its GI50 is 4 nM.

What about the TGI (A549) of the same molecule?
Its TGI is 25100 nM.

And the GI50 (NCI-H322M)?
Its GI50 is 13 nM.

And the TGI (NCI-H322M)?
The TGI was 6310 nM.

What about the GI50 (RPMI-8226) of the same molecule?
Its GI50 is 2 nM.

And the TGI (RPMI-8226)?
The TGI was 5010 nM.

What about the GI50 (COLO 205) of the same molecule?
Its GI50 is 3 nM.

What about the TGI (COLO 205) of the same molecule?
Its TGI is 316 nM.

And the GI50 (HCC 2998)?
Its GI50 is 3 nM.

And the TGI (HCC 2998)?
Its TGI is 126 nM.

And the GI50 (HCT-15)?
Its GI50 is 158 nM.

What about the TGI (HCT-15) of the same molecule?
Its TGI is 15800 nM.

And the GI50 (HT-29)?
Its GI50 is 2 nM.

What about the TGI (HT-29) of the same molecule?
The TGI was 251 nM.

What about the GI50 (KM12) of the same molecule?
The GI50 was 4 nM.

What about the TGI (KM12) of the same molecule?
The TGI was 15800 nM.

What about the GI50 (SNB-75) of the same molecule?
Its GI50 is 4 nM.

And the TGI (SNB-75)?
The TGI was 126 nM.

And the GI50 (UACC-257)?
The GI50 was 40 nM.

What about the TGI (UACC-257) of the same molecule?
Its TGI is 25100 nM.

With C/C=C1\NC(=O)[C@H](Cc2ccccc2)NC(=O)[C@@H](C(C)C)NC(=O)[C@@H]([C@@H](C)CC)NC(=O)[C@H](NC(=O)[C@H](NC(=O)[C@H](CCCN(CCCCCC)CCCCCC)NC(=O)[C@H]2CCCN2C(=O)[C@H](NC(=O)[C@@H](NC(=O)[C@@H](NC(=O)[C@H](NC(=O)CCCC(C)C)C(C)C)[C@@H](C)O)C(C)C)C(C)C)[C@@H](C)CC)[C@@H](C)OC(=O)[C@H](C(C)C)NC1=O as the molecule, how does the MFC (Aspergillus fumigatus) read?
Its MFC is greater than 20 µM.

What about the MIC (Aspergillus fumigatus) of the same molecule?
The MIC was greater than 20 µM.

And the MFC (Cryptococcus neoformans)?
The MFC was greater than 20 µM.

And the MIC (Cryptococcus neoformans)?
Its MIC is greater than 20 µM.

And the MFC (Candida albicans)?
The MFC was greater than 20 µM.

What about the MIC (Candida albicans) of the same molecule?
The MIC was greater than 20 µM.

And the MBC [1]?
Its MBC is greater than 20 µM.

And the MIC [1]?
Its MIC is greater than 20 µM.

What about the inhibition at 16 µg/mL [2] of the same molecule?
The inhibition at 16 µg/mL was 91%.

What about the MIC [3] of the same molecule?
Its MIC is 9.4 µg/mL (≈ 5.71 µM).

Which Activity (Fusarium proliferatum) does the source give for C/C=C1\NC(=O)[C@H](Cc2ccccc2)NC(=O)[C@@H](C(C)C)NC(=O)[C@@H]([C@@H](C)CC)NC(=O)[C@H](NC(=O)[C@H](NC(=O)[C@H](CCCNCc2ccc(F)cc2)NC(=O)[C@H]2CCCN2C(=O)[C@@H](NC(=O)[C@H](NC(=O)[C@H](NC(=O)[C@@H](NC(=O)CCCC(C)C)C(C)C)[C@H](C)O)C(C)C)C(C)C)[C@@H](C)CC)[C@@H](C)OC(=O)[C@H](C(C)C)NC1=O here?
Its Activity is “Active”.

And the Activity (Fusarium solani)?
Its Activity is “Active”.

And the Activity (Fusarium oxysporum)?
The Activity was “Active”.
